Out of some 330,000 compounds screened, about 300 (0.091%) were called active. The sample as a whole holds a higher share of actives than the screen did. A number with no mark means an inactive call.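 The calls were made as follows: active = percent activation above the screen-wide mean plus 3 SD (cut at about 25% in these data); inactive = the rest.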

We go through 91 molecules from PubChem BioAssay AID463210 (The Scripps Research Institute Molecular Screening Center, 2010).

This experiment deals with Caspase-7 (Homo sapiens) (UniProt P55210). In words: activation of procaspase-7 enzyme – biochemical, absorbance, HTS, human, counter-screen for procaspase-3 activator project, primary screen (AID 463210). The note with it: recombinant procaspase-7, Ac-DEVD-pNA absorbance 405 nm; at 8.5 µM; active compounds read high; D23A/D198A/D206A triple mutant, cannot self-cleave; scale: DMSO 0, 5 µM enzyme 100. An outline of the steps: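 Material: Procaspase-7 triple mutant (PC-7 D3A) | Quantity: 2 µM procaspase-7 mutant as dispensed | Reagent: DEVD-pNA substrate | Times: 1 h preincubation, 2 h reaction | Technique: 405 nm absorbance of p-nitroaniline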
Caspase-7 (Homo sapiens), sequence (P55210 whole entry D23A/D198A/D206A): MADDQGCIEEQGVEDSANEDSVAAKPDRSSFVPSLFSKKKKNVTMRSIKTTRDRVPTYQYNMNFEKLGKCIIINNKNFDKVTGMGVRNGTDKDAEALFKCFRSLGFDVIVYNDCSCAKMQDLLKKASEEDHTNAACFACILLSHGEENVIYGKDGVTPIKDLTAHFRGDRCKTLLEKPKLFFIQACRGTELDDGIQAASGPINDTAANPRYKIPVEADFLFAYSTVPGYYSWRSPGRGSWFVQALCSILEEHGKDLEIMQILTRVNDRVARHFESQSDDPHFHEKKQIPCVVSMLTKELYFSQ
(Counterscreens check selectivity or assay interference.)
Consider `O=c1cc(CO)oc(C(Nc2cccc(C(F)(F)F)c2)c2ccccn2)c1O` (stereo unspecified), for which the activation is -8.69%.
Regarding `Cc1ccc(C)c(NS(=O)(=O)c2c(C)[nH]c(C)c2C(=O)N2CCCCC2)c1`, the activation is 4.13%.
Take `CN(CC(=O)Nc1ccccc1Cl)C(=O)c1ccccc1SCC(=O)N1CCCC1`: the activation is 5.38%.
For `Cc1c(C(=O)N(Cc2ccccc2)Cc2cccnc2)cnn1-c1ccc(F)cc1`, the activation was 3.32%.
For the molecule `Cc1ccc2c(C)c(C(=O)N3CCN(c4ccncc4)CC3)oc2c1C`, the activation was 0%.
As for `CCCSc1ncccc1C(=O)O`, the activation was 5.5%.
As for `CN(C)CCCSc1ccccc1NC(=O)/C=C/c1ccccc1`, the activation is 10.4%.
Take `COc1cccc(NC(=O)Cn2c3ccccc3c3nc4n(c(=O)c32)CCS4)c1`: the activation was 9.71%.
Consider `O=C(NC1CCCC1)C(NS(=O)(=O)c1ccc(Br)s1)c1ccccc1` (stereo unspecified), for which the activation was -4.82%.
As to `COc1cccc(C(=O)n2ccc(-c3cccs3)n2)c1`, the activation is 7.3%.
Turning to `Cn1c(C(=O)O)ccc1S(=O)(=O)N(Cc1ccccc1)Cc1ccccc1`, the activation was -2.76%.
On to `COc1ccc(CNS(=O)(=O)c2cc(-c3cc(C)no3)ccc2C(C)C)cc1`, for which the activation is 7.17%.
As for `O=C(NCCN1CCOC1=O)C1CCC(=O)N(CCc2ccc(Cl)cc2)C1` (stereo unspecified), the activation was -3.88%.
Regarding `CCCn1c(C)cc(/C=C(\C#N)C(=O)OCC(=O)N(C)c2c(N)n(Cc3ccccc3)c(=O)[nH]c2=O)c1C`, the activation is -1.74%.
On to `CC1(c2nnc(Cc3ccccc3)o2)CC(c2ccccc2F)=NO1` (stereo unspecified), for which the activation was -4.57%.
In the case of `CC(=O)Oc1ccc2c(C)c(CC(C)O)c(=O)oc2c1` (stereo unspecified) it was 29.6% (active); in that of `CC(C(=O)NCC1CCCCC1)N(C)Cc1cccc(Cl)c1` (stereo unspecified), -2.02%; in that of `COc1ccc(S(=O)(=O)NCC2CCCN(C(=O)c3occc3C)C2)cc1` (stereo unspecified), -3.49%.
As for `COc1ccccc1N1CCN(c2nc(C)cc(=O)[nH]2)CC1`, the activation was 14.3%.
With `CCCc1c(C(=O)N/N=C(\C)CCc2ccc(OC)cc2)nnn1-c1nonc1N`, the activation was 2.5%.
For the molecule `COC(=O)Cc1c(C)c2ccc(OCC(=O)NCc3ccc4c(c3)OCO4)cc2oc1=O`, the activation is 13.2%.
As to `Cn1cnnc1SCc1nnc(-c2ccccc2Br)o1`, the activation was 2.67%.
In the case of `CC(=O)N1c2ccc(S(=O)(=O)N3CCCC(C(=O)NCc4ccc(Cl)cc4)C3)cc2CC1C` (stereo unspecified), the activation was 1.56%.
Turning to `CN=C1SC(CC(=O)Nc2ccc(C(=O)O)cc2)C(=O)N1C` (stereo unspecified), the activation was 1.33%.
As for `Cc1coc2c1c(C)cc1oc(=O)c(CC(=O)NCC(=O)N[C@H](C(=O)O)C(C)C)c(C)c12`, the activation was -1.78%.
For the molecule `O=c1c2ccccc2ccc2ccc(P(=O)(O)O)cc12`, the activation was 4.72%.
Consider `COc1cccc(CNC(=O)CN(C)S(=O)(=O)c2ccc3c(c2)c(=O)n(C)c(=O)n3C)c1`, for which the activation was 3.47%.
As to `Cc1ccc2c(CC(=O)NCc3cccs3)coc2c1`, the activation is -3.04%.
The figure for `CC(OC(=O)c1ccc2noc(-c3ccccc3)c2c1)C(N)=O` (stereo unspecified) is -10.9%; for `Cc1nc(SCC(=O)N2CCc3ccccc3C2)c2c(C)c(C)sc2n1` it is 18.1%.
In the case of `CN1CCN(C(=O)C2=C[C@H](c3ccc4c(c3)OCO4)C[C@H](OCc3ccc(CO)cc3)O2)CC1` it was 0.27%.
Consider `CCOC(=O)CN1C(=O)C(=O)c2cc(C)ccc21`, for which the activation was 3.45%.
For `CCCCCCCCCCOC(=O)Cn1c(COc2ccc(C)cc2)[n+](C)c2ccccc21`, the activation was 0.03%.
For the molecule `CC(C)(C)c1ccc(/C=C2\Oc3c(ccc(O)c3CN3CCN(CCO)CC3)C2=O)cc1`, the activation was -5.14%.
On to `Cc1ccccc1N(C(=O)CNC(=O)c1cccs1)C(C(=O)NC1CCCC1)c1ccncc1` (stereo unspecified), for which the activation is 2.19%.
In the case of `COc1ccc2sc(-c3ccc(S(C)(=O)=O)cc3)c(-c3ccc(C(N)=O)cc3)c2c1` it was -9.45%.
For the molecule `CCN(CC)c1ccc(C(=O)Nn2c(C)nc3ccccc3c2=O)cc1`, the activation is -1.52%.
With `Cn1cc(S(=O)(=O)NC(c2ccccc2)c2ccccc2)c(=O)n(C)c1=O`, the activation was 8.63%.
In the case of `COc1ccc(C(=O)N2CCCCC2C(=O)Nc2ccc(-n3nc(C)cc3C)cc2)o1` (stereo unspecified), the activation is 0.38%.
`CC(C)CN(CC(C)C)C(=O)CN1c2cccc3cccc(c23)S1(=O)=O`: the activation was 4.17%.
Consider `O=C(Cc1coc2ccc3ccccc3c12)NCc1cccs1`, for which the activation is 9.96%.
Regarding `O=C(c1cn(-c2ccccc2)nc1-c1cccnc1)N1CCN(S(=O)(=O)c2ccccc2F)CC1`, the activation was 11.3%.
With `O=C1OCCN1C(=O)[C@H]1[C@H](c2ccccc2)C(c2ccc(F)cc2)=NN1c1ccccc1`, the activation was -10.3%.
The figure for `CC1(C)Cc2c(C#N)c(SCc3nc4ccccc4[nH]3)nc(N3CCOCC3)c2CO1` is 33% (active); for `COc1cc(OC)cc(C(=O)NC2CCN(C(=O)N3c4ccccc4Sc4ccccc43)CC2)c1` it is 2.43%.
In the case of `Cc1cc(C)c(C)c(S(=O)(=O)N2CCN(C(=O)c3ccc4c(=O)n5c(nc4c3)CCC5)CC2)c1C` it was 0.83%; in that of `O=S(=O)(NCCSc1ccccn1)c1ccc(Cl)cc1`, -2.06%.
The figure for `COc1ccc(-c2onc3ccc(C(C)=O)cc23)cc1` is 68.7% (active); for `O=C(C[n+]1cc(-c2ccc(Cl)c(Cl)c2)n2c1CCC2)c1cccs1` it is 5.63%; for `COc1ccc(Nc2ncc(C(=O)N3CCN(c4ccccc4OC)CC3)c3ccccc23)cc1` it is 49.2% (active).
Consider `C/C(=N/NC(=O)CSc1ccccn1)c1ccc([N+](=O)[O-])cc1`, for which the activation was 1.61%.
Regarding `Cc1csc(/N=C/N(C)C)c1C#N`, the activation is -2.59%.
For `O=C(c1cccc(-n2cccc2)c1)N1CCN(S(=O)(=O)c2ccc(F)cc2)CC1`, the activation was 3.36%.
Regarding `CCn1c(N)c(Br)c(=O)[nH]c1=O`, the activation was 12.7%.
Regarding `CCOC(=O)N1CCN(Cc2nnc(-c3ccccc3Cl)o2)CC1`, the activation was -1.71%.
`S=C(Nc1ccc(Br)cc1)NC1CCN(Cc2ccccc2)CC1`: the activation is -4.11%.
Take `O=C1CN(C(=O)c2cc(F)cc(F)c2)c2ccccc2N1`: the activation is 2.59%.
On to `Nc1ncnc(Nc2cccc(Cl)c2Cl)n1`, for which the activation is 1.33%.
On to `COc1ccc(C(CC(=O)N2CCN(c3ccccc3)CC2)c2c(O)cc(OC)cc2OC)cc1` (stereo unspecified), for which the activation is 5.61%.
Consider `COc1ccc(NC(=O)c2cccc3c2C(=O)N(CC2CCCO2)C3)cc1OC` (stereo unspecified), for which the activation was 9.62%.
Regarding `COc1ccc2c(c1)C(NS(=O)(=O)OCC(Cl)(Cl)Cl)CCC2` (stereo unspecified), the activation is -4.56%.
For the molecule `O=C1OCCN1C(=O)[C@H]1[C@H](c2ccc(Cl)cc2)C(c2cccc(Cl)c2)=NN1c1ccc(Br)cc1`, the activation is 10.5%.
Take `COc1ccc(CCNC(=O)CN2C(=O)COc3ccc(S(=O)(=O)N4CCCC4)cc32)cc1OC`: the activation is -1.51%.
In the case of `CCOC(=O)C1(CCOC)CCN(Cc2cc3ccccc3s2)CC1` it was 31.9% (active); in that of `OCCC1CN(Cc2cccn2-c2nccs2)CCN1CCc1ccccc1` (stereo unspecified), 3.58%; in that of `CCCCc1ccc(NS(=O)(=O)c2cccc(C(=O)N3CCCN(C)CC3)c2)cc1`, -3.56%.
With `CCCNC(=S)N1CCCC(c2nc3ccccc3[nH]2)C1` (stereo unspecified), the activation was 6.91%.
Take `Cc1cc(C)c(S(=O)(=O)NCC2CCC(C(=O)NCc3ccc4c(c3)OCO4)CC2)c(C)c1` (stereo unspecified): the activation was 10.5%.
Regarding `CCOC(=O)c1cccc(NC(=O)c2ccc(F)cc2F)c1`, the activation was -3.97%.
Regarding `COC(=O)c1ccc(N2CCOCC2)c(NC(=O)c2ccc(Br)o2)c1`, the activation is 1.06%.
As to `COc1ccc(N2CCN(C(=O)Cn3cnc4sc(C)c(S(=O)(=O)N5CCOCC5)c4c3=O)CC2)cc1`, the activation was 7.13%.
Turning to `CN(CC(=O)Nc1ccccc1Cl)C(=O)COc1cccc2c1OC(C)(C)C2`, the activation is -0.56%.
Take `Cn1cnnc1Sc1ccc(S(C)(=O)=O)cc1[N+](=O)[O-]`: the activation is 6.34%.
Regarding `CC1(C)C(C=C(Cl)Cl)C1C(=O)NC(O)C(=O)c1ccccc1` (stereo unspecified), the activation is 6.56%.
On to `COc1ccc(C2(C)ON(c3ccccc3C(F)(F)F)C2=O)cc1` (stereo unspecified), for which the activation was 2.15%.
For `CCCCOC(=O)Cn1c(=O)n(CC(=O)OCCCC)c2cc(C)ccc21`, the activation is 26.8% (active).
With `COc1ccc(-c2sc3ccc(OC)cc3c2C#Cc2ccccn2)cc1`, the activation was 25.1%.
Turning to `CN1CCN(c2ccccc2NC(=O)COc2ccc(C3CCCCC3)cc2)CC1`, the activation was 6.3%.
In the case of `COc1ccc(-n2cc(CNC3CCOCC3)c(-c3cccc(F)c3)n2)cc1` it was -1.78%.
`CC1=C(N2CCN(c3ncccn3)CC2)CCC1=O`: the activation was -1.68%.
As for `O=S(=O)(Oc1ccccc1C(=S)N1CCOCC1)c1ccc(Cl)cc1`, the activation was 5.11%.
As for `CC(C)C(=O)N1CCN(c2nc(-c3ccccc3)c3c(c2C#N)CC(C)(C)OC3)CC1`, the activation is 12.1%.
Turning to `COC(=O)c1cccnc1NC(=S)NC(C)C`, the activation was 3.88%.
With `CCC(CC)NC(=O)CSc1nnc(-c2c[nH]c3ccccc23)o1`, the activation was -2.98%.
`CC(C)C1Nc2c(C(=O)O)cccc2C(Nc2ccccc2C(=O)O)C1(C)C` (stereo unspecified): the activation is -0.22%.
The figure for `CC(=O)c1ccc(OC(=O)N2CCOCC2)cc1` is -1.27%; for `NS(=O)(=O)c1ccc(CCNC(=O)COC(=O)COc2cccc(C(F)(F)F)c2)cc1` it is -7.58%; for `COc1ccc(CCNC2=C(Cl)C(=O)N(Cc3ccccc3)C2=O)cc1OC` it is -9.7%.
On to `Cc1cccc(-n2c(SCC(=O)Nc3cccc(S(=O)(=O)NC4=NCCCCC4)c3)nc3ccccc3c2=O)c1C`, for which the activation is -0.51%.
The figure for `CCn1c(O)c2ccc(C(=O)N=NC(=O)c3cccnc3)cc2c1O` is -2.1%.
In the case of `Cc1ccc(Cc2cncc(O)c2)cc1S(=O)(=O)O` it was 10.6%.
